Source: ChEMBL document CHEMBL1932942, “Antioxidant properties of 4-quinolones and structurally related flavones” (Bioorg Med Chem, 2012)
Activity calls are given as the source filed them. No cut-off for these calls is given here.

Assays:
[1] = Antioxidant activity assessed as trolox equivalents ratio of ferric ion reducing activity using fe3+-TPTZ at 0.01 mM by FRAP assay; type: functional
Procedure, shortened: (§1)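 Compound in 10% DMSO (final) was mixed with FRAP reagent (300 mM acetate buffer pH 3.6, 10 mM TPTZ in 40 mM HCl, 20 mM FeCl3, 10:1:1). Reading at 37 °C, 595 nm, after a 3 min lag, then every 6 min to 33 min. Value at 33 min expressed as percent of the 0.1 mM Trolox standard. DMSO/reagent blank subtracted. Triplicates.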

[2] = test system: Brain; assay: Antioxidant activity against toxin solution-induced lipid peroxidation in Sprague-Dawley rat brain homogenates assessed as free MDA levels per mg of tissue at 0.1 by TBARS assay; type: functional, tissue-based
Procedure, shortened: (§2)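 Adult Sprague Dawley rat brains (200–250 g) homogenised 10% (w/v) in PBS, pH 7.4. Peroxidation induced with toxin solution (0.5 mM H2O2, 0.488 mM FeCl3, 0.14 mM ascorbic acid, 2:1:1). Compounds given in 10% DMSO final, with a 10% DMSO blank. BHT, TCA and TBA added, then 60 °C incubation, ice cooling and butanol extraction. A530 read; nmol MDA equivalents/mg tissue from a TMP curve.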

[3] = Antioxidant activity assessed as trolox equivalents ratio of ferric ion reducing activity using fe3+-TPTZ at 0.1 mM by FRAP assay; type: functional; procedure, shortened: as §1
[4] = Antioxidant activity assessed as ferric ion reducing activity using fe3+-TPTZ at 1 mM by FRAP assay; type: functional
[5] = test system: Brain; assay: Antioxidant activity against toxin solution-induced lipid peroxidation in Sprague-Dawley rat brain homogenates assessed as free MDA levels per mg of tissue at 0.001 by TBARS assay; type: functional, tissue-based
[6] = test system: Brain; assay: Antioxidant activity against toxin solution-induced lipid peroxidation in Sprague-Dawley rat brain homogenates assessed as free MDA levels per mg of tissue at 0.01 by TBARS assay; type: functional, tissue-based; procedure, shortened: as §2
[7] = Antioxidant activity assessed as trolox equivalents ratio of AAPH-induced peroxyl radical scavenging activity at 0.1 mM by ORAC assay; type: functional
Procedure, shortened: (§3)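 Peroxyl scavenging in 75 mM potassium phosphate, pH 7.4. Compound in 10% DMSO (final) was mixed with 112 nM fluorescein, and 36 mM AAPH (final) was added. Fluorescence (ex 485/em 530 nm) was read every 5 min for 3 h. AUC was converted to Trolox equivalents against a Trolox curve (0–20 µM, duplicates). DMSO blank was subtracted. Mean of triplicates.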

[8] = test system: Brain; assay: Antioxidant activity against toxin solution-induced lipid peroxidation in Sprague-Dawley rat brain homogenates assessed as free MDA levels per mg of tissue at 1 by TBARS assay; type: functional, tissue-based; procedure, shortened: as §2
[9] = Antioxidant activity assessed as trolox equivalents ratio of ferric ion reducing activity using fe3+-TPTZ at 0.001 mM by FRAP assay; type: functional; procedure, shortened: as §1
[10] = Antioxidant activity assessed as AAPH-induced peroxyl radical scavenging activity at 1 mM by ORAC assay; type: functional
[11] = Antioxidant activity assessed as trolox equivalents ratio of AAPH-induced peroxyl radical scavenging activity at 0.01 mM by ORAC assay; type: functional; procedure, shortened: as §3
[12] = Antioxidant activity assessed as trolox equivalents ratio of AAPH-induced peroxyl radical scavenging activity at 0.001 mM by ORAC assay; type: functional; procedure, shortened: as §3

Work on `Oc1cc(-c2ccccc2)nc2ccccc12` yielded a Ratio [1] of 1.06, an Activity [2] of 0.87 nmol and a Ratio [3] of 4.79. The Activity [4] was “inactive”, the Activity [5] was “inactive” and the Activity [6] was 0.91 nmol. The Ratio [7] was 1.91, the Activity [8] was 0.87 nmol and the Ratio [9] was 0.53. The Activity [10] was “inactive”.

`O=c1cc(-c2ccccc2)oc2ccccc12` showed a Ratio [1] of 3.73, an Activity [2] of 0.87 nmol and a Ratio [11] of 1.51. The Activity [3] was “inactive”, the Ratio [4] was 2.72 and the Activity [5] was “inactive”. For the same compound, the Activity [6] was 0.78 nmol, the Activity [7] was “inactive” and the Activity [8] was 0.83 nmol. It also gave a Ratio [9] of 0.2 and a Ratio [10] of 2.4.

Compound `c1ccc2ncccc2c1` has a Ratio [1] of 2.42, an Activity [2] of 0.77 nmol and a Ratio [12] of 1.4. The Ratio [3] was 0.98, the Activity [4] was “inactive” and the Activity [5] was “inactive”. It also gave an Activity [6] of 0.8 nmol, an Activity [8] of 0.73 nmol and a Ratio [9] of 1.97. For the same compound, the Activity [10] was “inactive”.

Work on `Oc1ccc2nc(-c3ccccc3)cc(O)c2c1` yielded a Ratio [1] of 9.53, an Activity [2] of 0.31 nmol and a Ratio [11] of 29. The Ratio [12] was 12.3, the Ratio [3] was 58.9 and the Activity [4] was “inactive”. For the same compound, the Activity [5] was “inactive”, the Activity [6] was 0.48 nmol and the Ratio [7] was 58.3. The Activity [8] was 0.05 nmol, the Ratio [9] was 2.14 and the Activity [10] was “inactive”.

For `Oc1cccc2cccnc12`, the Ratio [1] was 3.68, the Activity [2] was 0.83 nmol and the Ratio [11] was 30.5. The Ratio [12] was 10.2, the Ratio [3] was 15.4 and the Activity [4] was “inactive”. For the same compound, the Activity [5] was “inactive”, the Activity [6] was 0.93 nmol and the Ratio [7] was 55.4. For the same compound, the Activity [8] was 0.07 nmol, the Ratio [9] was 2.65 and the Activity [10] was “inactive”.

In the case of `Oc1ccnc2ccccc12`, the Ratio [1] is reported as 1.69, the Activity [2] is reported as 0.92 nmol and the Ratio [12] is reported as 1.5. The Ratio [3] was 0.23, the Activity [4] was “inactive” and the Activity [5] was “inactive”. It also gave an Activity [6] of 0.93 nmol, an Activity [8] of 0.77 nmol and a Ratio [9] of 2.82. For the same compound, the Activity [10] was “inactive”.

In the case of `Oc1ccc2c(O)cc(-c3ccccc3)nc2c1`, the Ratio [1] is reported as -1.26, the Activity [2] is reported as 0.71 nmol and the Ratio [11] is reported as 26.4. The Ratio [12] was 15.3, the Ratio [3] was 1.41 and the Activity [4] was “inactive”. For the same compound, the Activity [5] was “inactive”, the Activity [6] was 0.69 nmol and the Ratio [7] was 57.5. For the same compound, the Activity [8] was 0.72 nmol, the Ratio [9] was -3.48 and the Activity [10] was “inactive”.

Work on `O=c1cc(-c2ccccc2)oc2ccc(O)cc12` yielded a Ratio [1] of 2.47, an Activity [2] of 0.79 nmol and a Ratio [11] of 37.1. For the same compound, the Ratio [12] was 21.4, the Activity [4] was “inactive” and the Activity [5] was “inactive”. For the same compound, the Activity [6] was 0.82 nmol, the Ratio [7] was 59 and the Activity [8] was 0.63 nmol. The Ratio [9] was 1.84 and the Activity [10] was “inactive”.

`Oc1cc(-c2ccccc2)nc2c(O)cccc12` gave a Ratio [1] of 25.5, an Activity [2] of 0.49 nmol and a Ratio [11] of 26.1. For the same compound, the Ratio [12] was 9.18, the Ratio [3] was 97.7 and the Activity [4] was “inactive”. For the same compound, the Activity [5] was “inactive”, the Activity [6] was 0.58 nmol and the Ratio [7] was 65.4. The Activity [8] was 0.27 nmol, the Ratio [9] was 3.56 and the Activity [10] was “inactive”.

`O=c1cc(-c2ccccc2)oc2cc(O)ccc12` showed a Ratio [1] of 2.52, an Activity [2] of 0.48 nmol and a Ratio [3] of 15.1. For the same compound, the Activity [4] was “inactive”, the Activity [5] was “inactive” and the Activity [6] was 0.42 nmol. The Activity [8] was 0.91 nmol, the Ratio [9] was 2.04 and the Activity [10] was “inactive”.
